pCIP destab – compounds decreasing mouse p/CIP protein stability. Q05BA5. decrease of EGFP signal, % at 10 µM. hit rate 0.01% among 290,000. F442A p/CIP-EGFP cells, EGFP fluorescence, 16 h;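 active = EGFP signal decrease of at least 30% at 10 µM or well 3 SD below plate mean, unless failing retest; inactive = the rest, including hits failing retest or dose response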
RanGTP-Impb inh – inhibitors of RanGTP-importin-beta interaction, primary screen, biochemical, FRET, CFP-Ran, YFP-importin-beta, homogeneous | hit rate 1.1% among 300,000 | cell-free CFP-Ran/YFP-importin-beta FRET ratio | AID 2216 | inhibition, % (test concentration not listed);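 active = more than half of the replicate wells show a fall in the fluorescence ratio signal beyond about 16%, limit read from the data, passing the limit was not always enough; inconclusive = exactly half of the replicate wells pass the set limit; inactive = fewer than half of replicates pass the limit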;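 also: 0% = DMSO wells and 100% = Ran loaded with GDP instead of GTP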
Hck Nef HTS – blocks Nef-activated human Hck kinase. Recombinant Hck-YEEI plus Nef, Z-Lyte FRET kinase assay. inhibition, % at 20 µM. hit rate 0.68% among 220,000;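 active = Hck-Nef kinase inhibition above about 50%, limit read from the data; inactive = inhibition below that limit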;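 also: 0% = DMSO with Hck plus Nef and 100% = Hck alone without Nef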
Runt-CBFb FRET – Runt domain-CBFb interaction inhibition; Cerulean-Runt/Venus-CBFb FRET ratio 530/480, 1 h; hit rate 0.46% among 220,000; AID 1496; inhibition, % at 20 µM; Q01196+Q13951;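 active = inhibition over about 50% at 20 µM in the single-dose screen, limit read from the data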;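 also: 0% = DMSO wells and 100% = excess unlabeled CBFb competitor control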
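Schedule: protein complex preformed 1 h, compound exposure 1 h, room temperature, dark; test system: Cerulean-labeled Runt domain protein; amount: 100 nM per protein; buffer or medium: Tris 50 mM pH 7.5, KCl, K2SO4, 0.01% BSA; read-out: loss of energy transfer signal; detection: FRET fluorescence; controls: 5 µM unlabeled CBFb as full-inhibition high control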
Pemphigus Ab inh – blocks pemphigus antibody binding to human desmoglein-3; P32926; hit rate 0.48% among 310,000; binding (percent of control), % at 10 µM; AID 588358; DSG3-coupled beads, scFv-anti-DSG3-GFP binding, flow cytometry; stronger effect = lower value;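 active = binding more than 3 SD below its plate's average and above zero; inconclusive = below that plate limit but binding exactly zero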
Runt-SMMHC FRET – blocks binding of human RUNX1 Runt domain to CBFb-SMMHC; Cerulean-Runt/Venus-CBFb-SMMHC FRET ratio 530/480, 1 h; inhibition, % at 20 µM; AID 1434; hit rate 0.74% among 220,000;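 active = mean inhibition across duplicate retests at 20 µM reaching about 50%, limit read from the data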;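 also: 0% = DMSO wells and 100% = wells with excess untagged CBFb-SMMHC; inhibitors lower the FRET ratio by blocking Runt binding to CBFb-SMMHC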
Runt-CBFb TRFRET – Runt-CBFb binding inhibition; shares compounds with Runt-CBFb FRET; hit rate 20% among 480; inhibition, % at 20 µM; TR-FRET RUNX1 Runt domain-CBFb binding; in the data active = inhibition above about 40%
YIC FRET counter – counter-screen YIC FRET for RanGTP-importin-beta inhibitors; AID 435026; shares compounds with RanGTP-Impb inh; IC50, µM; Purified YIC probe, intramolecular FRET ratio YFP/CFP; hit rate 40% among 1,000;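 active = fitted half-maximal inhibitory concentration no more than tenfold above the top dose tested; inconclusive = flat fit with 30 to 70% activity, or poor fit; inactive = half-maximal concentration beyond tenfold above the top dose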
Hck-Nef confirm – confirmation of Hck-Nef kinase inhibitors; shares compounds with Hck Nef HTS; Recombinant Hck-YEEI:Nef, Z-Lyte FRET kinase assay; calls only at 10 µM; hit rate 28% among 1,300; AID 463188;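 active = average inhibition of at least 50%, with Z-scores no higher than 3 in both the phospho-tyrosine peptide and fluorescence counterscreens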
* hit, by the source's call; i = inactive; ? = inconclusive; nt = no result given; + = active, no number. Rows were chosen to be rich in hits. Some 2.1% of all compounds tested hit in one or more screens of this group.

SMILES	pCIP destab	RanGTP-Impb inh	Hck Nef HTS	Runt-CBFb FRET	Pemphigus Ab inh	Runt-SMMHC FRET	Runt-CBFb TRFRET	others
c1coc(-c2nc(-c3ccco3)c(-c3ccco3)nc2-c2ccco2)c1	2	60*	60*	51*	88	46	-38	Hck-Nef confirm=i
Cc1ccc(Cn2cnc3ccccc32)cc1	6	0	-2	54*	126	-2	-13
O=[N+]([O-])c1cccc(-c2ccc3nnc(SCc4cccnc4)n3n2)c1	nt	nt	nt	nt	96	nt	nt
COc1ccc2cc(C3(C)NC(=O)N(CC(=O)NCC(F)(F)F)C3=O)ccc2c1 (configuration not stated)	-2	-3	nt	nt	101	nt	nt
S=c1[nH]nc(-c2cc3c(s2)-c2ccccc2CC3)o1	3	17*	29	57*	101	70*	17
Cc1ccc(S(=O)(=O)NC(C(=O)N2CCOCCOCCOCC2)c2ccccc2)cc1 (configuration not stated)	-29	0	4	2	99	-2	nt
COc1ccc(C(=O)Nc2cc(-c3ccccc3)nn2-c2ccccc2F)cc1	nt	nt	nt	nt	102	nt	nt
COc1ccccc1-c1cc(C(=O)NCCCN2CCOCC2)no1	-16	2	nt	nt	109	nt	nt
CCCn1c(C)nc2c(c1=O)c1nc3ccccc3nc1n2CCc1ccccc1	nt	nt	7	nt	nt	nt	nt
CCN1CCN(C(=S)c2ccc(Cl)cc2)CC1	-3	1	0	38	98	30	nt
S=C(NCCCN1CCOCC1)NCCCN1CCOCC1	-1	-1	11	50*	104	23	23
CCNc1ccc2c(Cl)cc(=O)oc2c1	-1	36*	52*	55*	99	95*	7	Hck-Nef confirm=i
COc1ccc(-n2c(N)c(C(=O)NCc3ccco3)c3nc4ccccc4nc32)cc1	-17	37*	69*	51*	94	120*	21	Hck-Nef confirm=i
N#CC1=C(N)Oc2cc(N)ccc2C1c1ccc(F)cc1 (configuration not stated)	-8	76*	4	73*	nt	86*	-11
Cc1cc(C)c2c(n1)sc1c(-c3ccccc3)c(C#N)c(N)nc12	-7	82*	15	60*	nt	83*	2
COc1ccc(C(=O)Oc2ccc3oc(=O)sc3c2)cc1	10	1	2	65*	96	40	0
CCc1ccc(/C=C2\CN(CC)Cc3c2nc2ccccc2c3C(=O)O)cc1	-25	-1	-1	-33	104	-215	nt
Cc1ccccc1CNS(=O)(=O)c1c(C(=O)N2CCCCC2)c(C)n(C)c1C	0	0	nt	nt	100	nt	nt
CCS(=O)(=O)Nc1cc(-c2nc3cccnc3s2)ccc1C	0	2	1	4	101	-7	nt
CCOc1cc2c(cc1OCC)CN(C(=O)c1cccc(S(=O)(=O)N3CCCC3)c1)CC2	nt	nt	nt	nt	99	nt	nt
COc1cc(CC(=O)O)ccc1O	3	-2	29	-1	nt	-1	nt
C/C(=N\NC(=O)c1c(C)nc2ccccn12)c1ccc(O)cc1O	-25	21*	nt	nt	112	nt	nt	YIC FRET counter=48*
CC(C)C(=O)N(c1ccc2oc(=O)sc2c1)S(=O)(=O)c1ccccc1	-7	2	-2	58*	98	63*	19
O=C(c1cccc(-c2ccccc2)c1)N1CC[C@@H](N2CCC(O)CC2)[C@H](O)C1	-4	25*	nt	nt	131	nt	nt	YIC FRET counter=>50
CCN1CCN(c2nc(C)nc3c2sc(=S)n3C)CC1	6	nt	-23	53*	112	38	-1
SMILES	pCIP destab	RanGTP-Impb inh	Hck Nef HTS	Runt-CBFb FRET	Pemphigus Ab inh	Runt-SMMHC FRET	Runt-CBFb TRFRET	others
COc1ccccc1C1CC(c2ccc(Cl)cc2)Nc2nc(N)nn21 (configuration not stated)	-14	18*	1	-1	99	4	nt	YIC FRET counter=>50
Nc1c(C(=O)NCCN2CCOCC2)c2nc3ccccc3nc2n1CCc1ccccc1F	-8	93*	51*	70*	86	61*	24	Hck-Nef confirm=i
CN(C)Cc1c(O)ccc2c3c(c(=O)oc12)CCCCC3	-3	20*	76*	70*	99	136*	4	YIC FRET counter=22*
COc1ccc(CCNc2c3ccccc3nc3ccccc23)cc1OC	-12	43*	56*	110*	102	134*	nt	YIC FRET counter=14*;Hck-Nef confirm=i
CNC(=O)/C(C#N)=C/c1c(N(Cc2ccccc2)Cc2ccccc2)nc2ccccn2c1=O	-5	1	0	63*	101	90*	3
O=C(OCc1cccc2ccccc12)c1ccc2c(=O)[nH]c(CN3CCOCC3)nc2c1	-3	?	2	-1	nt	-10	nt
CCCc1cc(C(=O)N/N=C/c2cccn2C)cs1	-12	-1	nt	nt	nt	nt	nt
CCOC(=O)Nc1sc(NS(=O)(=O)c2ccccc2)nc1C	-3	2	1	2	99	2	nt
O=S(=O)(Nc1ccc(-c2nc3cccnc3s2)cc1)c1ccccc1F	-11	9	+	81*	83	146*	-2
Cc1nc2ccc(S(=O)(=O)Nc3ccc(-c4nc5cccnc5s4)cc3)cc2s1	-1	21*	56*	74*	101	nt	86*	YIC FRET counter=39*
O=C(NCCCN1CCOCC1)c1sc2cc([N+](=O)[O-])ccc2c1Cl	3	3	-84	50*	104	39	-2
Oc1ccc2ccccc2c1C=NCc1ccccc1	7	-4	-4	119*	96	3	17
COc1ccc(NS(=O)(=O)c2ccc3oc(SC)nc3c2)cc1	-18	-1	nt	nt	107	nt	nt
Nc1ncc(Br)cc1S(=O)(=O)NCCC(=O)NCCc1ccccc1	-18	-1	nt	nt	nt	nt	nt
Cc1cc(C)cc(CN2C(=O)NC3(CCCCCC3)C2=O)c1	12	3	nt	nt	95	nt	nt
Cc1ccc(S(=O)(=O)N2CCOCC2)cc1C(=O)Nc1ccccc1N1CCOCC1	nt	nt	nt	nt	94	nt	nt
COc1cc(-c2nnc(-c3cc(-c4ccccc4)nc4ccccc34)o2)cc(OC)c1OC	nt	nt	nt	nt	101	nt	nt
